# Test results as given in ChEMBL document CHEMBL2417469, “Synthesis of novel analogs of 2-pyrazoline obtained from [(7-chloroquinolin-4-yl)amino]chalcones and hydrazine as potential antitumor and antimalarial agents” (Eur J Med Chem, 2013).
# Key:
# Type in all cases: functional
# MDA-MB-468 = assay: Cytotoxicity against human MDA-MB-468 cells after 48 hrs by SRB assay; conditions: MDA-MB-468, 48 h
# In short: (§1)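 NCI 60-cell-line screen. Cells preincubated 24 h at 37 °C, 5% CO2; time-zero plates TCA-fixed. Compounds dissolved in DMSO and tested at five concentrations (100, 10, 1.0, 0.1, 0.01 µM) for 48 h continuous exposure. Adherent cells fixed with cold TCA (10% final), then SRB stained; absorbance at 515 nm. GI50, TGI and LC50 calculated from growth relative to time-zero and untreated controls.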
# BT-549 = assay: Cytotoxicity against human BT549 cells after 48 hrs by SRB assay; conditions: BT-549, 48 h; in short: as §1
# T47D = assay: Cytotoxicity against human T47D cells after 48 hrs by SRB assay
# In short: (§2)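 NCI 60-cell screen. Cells grew 24 h (37 °C, 5% CO2) before compound was added. Compounds were in DMSO and diluted in medium with gentamicin, then tested at five levels (100, 10, 1.0, 0.1, 0.01 µM) with 48 h continuous exposure. Adherent cells were fixed with TCA (10% final) and stained with 0.4% SRB, absorbance read at 515 nm. A time-zero plate was included. LC50 is the concentration giving 50% loss of protein relative to time zero.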
# SN12C = assay: Cytotoxicity against human SN12C cells after 48 hrs by SRB assay; in short: as §1
# CAKI-1 = assay: Cytotoxicity against human Caki1 cells after 48 hrs by SRB assay; conditions: CAKI-1, 48 h; in short: as §1
# RXF 393 = assay: Cytotoxicity against human RXF393 cells after 48 hrs by SRB assay; conditions: RXF 393, 48 h; in short: as §1
# SK-OV-3 = assay: Cytotoxicity against human SKOV3 cells after 48 hrs by SRB assay; conditions: SK-OV-3, 48 h; in short: as §1
# NCI/ADR-RES = assay: Cytotoxicity against human NCI/ADR-RES cells after 48 hrs by SRB assay; conditions: for CC50: read-out: LC50 (the source's name); in short: as §1
# OVCAR-8 = assay: Cytotoxicity against human OVCAR8 cells after 48 hrs by SRB assay; conditions: OVCAR-8, 48 h; in short: as §1
# IGROV-1 = assay: Cytotoxicity against human IGROV1 cells after 48 hrs by SRB assay; conditions: IGROV-1, 48 h; in short: as §1
# UACC-62 = assay: Cytotoxicity against human UACC62 cells after 48 hrs by SRB assay; conditions: UACC-62, 48 h; for CC50: read-out: LC50 (the source's name); in short: as §2
# SK-MEL-5 = assay: Cytotoxicity against human SK-MEL-5 cells after 48 hrs by SRB assay; conditions: SK-MEL-5, 48 h; in short: as §1
# MDA-MB-435 = assay: Cytotoxicity against human MDA-MB-435 cells after 48 hrs by SRB assay; conditions: MDA-MB-435, 48 h; in short: as §1
# M14 = assay: Cytotoxicity against human M14 cells after 48 hrs by SRB assay; conditions: M14, 48 h; for CC50: read-out: LC50 (the source's name); in short: as §1
# Malme-3M = assay: Cytotoxicity against human MALME-3M cells after 48 hrs by SRB assay; in short: as §1
# U-251 = assay: Cytotoxicity against human U251 cells after 48 hrs by SRB assay; conditions: U-251, 48 h; for CC50: read-out: LC50 (the source's name); in short: as §2
# LOX IMVI = assay: Cytotoxicity against human LOXIMVI cells after 48 hrs by SRB assay; in short: as §1
# SF-539 = assay: Cytotoxicity against human SF539 cells after 48 hrs by SRB assay; conditions: SF-539, 48 h; for CC50: read-out: LC50 (the source's name); in short: as §1
# SF-295 = assay: Cytotoxicity against human SF295 cells after 48 hrs by SRB assay; conditions: SF-295, 48 h; in short: as §1
# SF-268 = assay: Cytotoxicity against human SF268 cells after 48 hrs by SRB assay; conditions: SF-268, 48 h; in short: as §1
# KM12 = assay: Cytotoxicity against human KM12 cells after 48 hrs by SRB assay; conditions: KM12, 48 h; in short: as §1
# HCT-15 = assay: Cytotoxicity against human HCT15 cells after 48 hrs by SRB assay; conditions: HCT-15, 48 h; in short: as §1
# HT-29 = assay: Cytotoxicity against human HT-29 cells after 48 hrs by SRB assay; conditions: HT-29, 48 h; in short: as §1
# HCT-116 = assay: Cytotoxicity against human HCT116 cells after 48 hrs by SRB assay; conditions: HCT-116, 48 h; in short: as §1
# HCC 2998 = assay: Cytotoxicity against human HCC2998 cells after 48 hrs by SRB assay; conditions: HCC 2998, 48 h; in short: as §1
# NCI-H522 = assay: Cytotoxicity against human NCI-H522 cells after 48 hrs by SRB assay; conditions: NCI-H522, 48 h; for CC50: read-out: LC50 (the source's name); in short: as §1
# COLO 205 = assay: Cytotoxicity against human COLO205 cells after 48 hrs by SRB assay; conditions: COLO 205, 48 h; in short: as §1
# NCI-H460 = assay: Cytotoxicity against human NCI-H460 cells after 48 hrs by SRB assay; conditions: NCI-H460, 48 h; in short: as §1
# NCI-H226 = assay: Cytotoxicity against human NCI-H226 cells after 48 hrs by SRB assay; conditions: NCI-H226, 48 h; in short: as §1
# SR = assay: Cytotoxicity against human SR cells after 48 hrs by SRB assay; in short: as §2
# A549 = assay: Cytotoxicity against human A549/ATCC cells after 48 hrs by SRB assay; conditions: A549, 48 h; for CC50: read-out: LC50 (the source's name); in short: as §1
# RPMI-8226 = assay: Cytotoxicity against human RPMI8226 cells after 48 hrs by SRB assay; conditions: RPMI-8226, 48 h; in short: as §1
# Plasmodium falciparum = assay: Antimalarial activity against Plasmodium falciparum NF54 infected in human serum at 20 ug/ml after 48 hrs by fluorometric method
# In short: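 Asynchronous P. falciparum NF54 at 1.5–2% parasitemia, 5% hematocrit in RPMI with 10% human serum, exposed 48 h at 37 °C under 90% N2/5% CO2/5% O2 at the stated concentration; parasite DNA stained with ethidium bromide after proteinase K lysis; viability % = (Flu treated − medium)/(Flu untreated − medium) ×100; triplicate.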
# SK-MEL-2 = assay: Cytotoxicity against human SK-MEL-2 cells after 48 hrs by SRB assay; conditions: SK-MEL-2, 48 h; in short: as §1
smiles,measurement,setting,value
COc1cccc2c1C(=O)c1c(O)c3c(c(O)c1C2=O)C[C@@](O)(C(=O)CO)C[C@@H]3O[C@H]1C[C@H](N)[C@H](O)[C@H](C)O1 [DOXORUBICIN],GI50,MDA-MB-468,50 nM
same,GI50,BT-549,230 nM
same,GI50,T47D,60 nM
same,GI50,SN12C,70 nM
same,GI50,CAKI-1,950 nM
same,GI50,RXF 393,100 nM
same,GI50,SK-OV-3,220 nM
same,GI50,NCI/ADR-RES,7160 nM
same,CC50,NCI/ADR-RES,100000 nM
same,GI50,OVCAR-8,100 nM
same,GI50,IGROV-1,170 nM
same,GI50,UACC-62,120 nM
same,CC50,UACC-62,740 nM
same,GI50,SK-MEL-5,80 nM
same,GI50,MDA-MB-435,250 nM
same,GI50,M14,180 nM
same,CC50,M14,4050 nM
same,GI50,Malme-3M,120 nM
same,GI50,U-251,40 nM
same,CC50,U-251,30600 nM
same,GI50,LOX IMVI,70 nM
same,GI50,SF-539,120 nM
same,CC50,SF-539,27200 nM
same,GI50,SF-295,100 nM
same,GI50,SF-268,100 nM
same,GI50,KM12,270 nM
same,GI50,HCT-15,6460 nM
same,GI50,HT-29,120 nM
same,GI50,HCT-116,80 nM
same,GI50,HCC 2998,260 nM
same,GI50,NCI-H522,30 nM
same,CC50,NCI-H522,2800 nM
same,GI50,COLO 205,180 nM
same,GI50,NCI-H460,20 nM
same,GI50,NCI-H226,50 nM
same,GI50,SR,30 nM
same,GI50,A549,60 nM
same,CC50,A549,100000 nM
same,GI50,RPMI-8226,80 nM
O=CN1N=C(c2ccc(Nc3ccnc4cc(Cl)ccc34)cc2)CC1c1ccc(Cl)cc1 (stereo not drawn),inhibition at 20 µg/mL,Plasmodium falciparum,1.1%
same,GI50,MDA-MB-468,320 nM
same,LC50,MDA-MB-468,> 100000 nM
same,GI50,BT-549,4770 nM
same,LC50 (50% net cell kill vs time zero),BT-549,> 100000 nM
same,GI50,T47D,1560 nM
same,LC50 (concentration giving 50% cell kill relative to time zero),T47D,> 100000 nM
same,GI50,SN12C,980 nM
same,LC50 (50% net cell kill relative to time zero),SN12C,> 100000 nM
same,GI50,CAKI-1,410 nM
same,LC50,CAKI-1,> 100000 nM
same,GI50,RXF 393,1880 nM
same,LC50 (concentration killing 50% of cells),RXF 393,> 100000 nM
same,GI50,SK-OV-3,570 nM
same,LC50 (concentration killing 50% of cells),SK-OV-3,> 100000 nM
same,GI50,NCI/ADR-RES,360 nM
same,CC50,NCI/ADR-RES,> 100000 nM
same,GI50,OVCAR-8,3220 nM
same,LC50 (50% net cell kill),OVCAR-8,> 100000 nM
same,GI50,IGROV-1,5010 nM
same,LC50 (concentration killing 50% of cells relative to time zero),IGROV-1,> 100000 nM
same,GI50,UACC-62,570 nM
same,CC50,UACC-62,> 100000 nM
same,GI50,SK-MEL-5,810 nM
same,LC50 (concentration killing 50% of cells present at time zero),SK-MEL-5,> 100000 nM
same,GI50,SK-MEL-2,7860 nM
same,LC50,SK-MEL-2,> 100000 nM
same,GI50,MDA-MB-435,200 nM
same,LC50,MDA-MB-435,> 100000 nM
same,GI50,M14,620 nM
same,CC50,M14,> 100000 nM
same,LC50,Malme-3M,> 100000 nM
same,GI50,U-251,510 nM
same,CC50,U-251,> 100000 nM
same,GI50,LOX IMVI,600 nM
same,LC50,LOX IMVI,> 100000 nM
same,GI50,SF-539,580 nM
same,CC50,SF-539,> 100000 nM
same,GI50,SF-295,270 nM
same,LC50,SF-295,> 100000 nM
same,GI50,SF-268,850 nM
same,LC50,SF-268,> 100000 nM
same,GI50,KM12,540 nM
same,LC50 (concentration killing 50% of cells),KM12,> 100000 nM
same,GI50,HCT-15,580 nM
same,LC50 (concentration killing 50% of cells relative to time zero),HCT-15,> 100000 nM
same,GI50,HT-29,410 nM
same,LC50,HT-29,> 100000 nM
same,GI50,HCT-116,500 nM
same,LC50,HCT-116,> 100000 nM
same,GI50,HCC 2998,1610 nM
same,LC50,HCC 2998,> 100000 nM
same,GI50,NCI-H522,390 nM
same,CC50,NCI-H522,> 100000 nM
same,GI50,COLO 205,2400 nM
same,LC50,COLO 205,> 100000 nM
same,GI50,NCI-H460,590 nM
same,LC50,NCI-H460,> 100000 nM
same,GI50,NCI-H226,4660 nM
same,LC50 (50% lethal concentration),NCI-H226,> 100000 nM
same,GI50,SR,320 nM
same,LC50,SR,> 100000 nM
same,GI50,A549,990 nM
same,CC50,A549,> 100000 nM
